Results on 24 compounds are retold here after ChEMBL document CHEMBL3351347, “Eight pairs of epimeric triterpenoids involving a characteristic spiro-E/F ring from Abies faxoniana” (J Nat Prod, 2015).

Calls of active or inactive are those of the source. The calls are words filed in the database; no cut-off is given here.

One test relates to HepG2. In words: Cytotoxicity against human HepG2 cells after 24 hrs by MTT assay. Type of test: functional, cell-based. To be noted: HepG2, 24 h. The essentials: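 Cells grown in DMEM with 10% FBS, penicillin/streptomycin at 37 °C, 5% CO2. MTT (5 mg/mL solution) added for 2−4 h at 37 °C, formazan dissolved in DMSO, absorbance read at 570 nm. Viability = mean OD of treated wells / DMSO-control OD; IC50 from viability.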

Test [1] in a line: Cytotoxicity against human QSG7701 cells after 24 hrs by MTT assay. Type of test: cell-based. To be noted: QSG7701, 24 h. The essentials:
(§1)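 Cells grown in DMEM with 10% FBS, penicillin/streptomycin at 37 °C, 5% CO2. […] MTT (5 mg/mL solution) added for 2−4 h at 37 °C, formazan dissolved in DMSO, absorbance read at 570 nm. Viability = mean OD of treated wells / DMSO-control OD; IC50 from viability.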

Test [2] is described as follows: Cytotoxicity against human HuH7 cells after 24 hrs by MTT assay. Type of test: functional, cell-based. To be noted: Huh-7, 24 h. The essentials: as §1
A further test deals with SMMC-7721. The test can be described thus: Cytotoxicity against human SMMC7721 cells after 24 hrs by MTT assay. Conditions: SMMC-7721, 24 h. Format: functional, cell-based. The method, boiled down: as §1
Test [3] concerns Huh-7. In words: Induction of cell cycle arrest in human HuH7 cells assessed as reduction in accumulation at S phase at 5 to 20 uM after 24 hrs by propidium iodide staining based flow cytometry. Type of test: functional. The essentials: (§2)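 Huh7 exposed 24 h to 5, 10, 20 μM. Cells washed in PBS with 2% FBS, then 3 × 10^5 cells/mL fixed overnight in cold absolute EtOH at 4 °C. After two PBS washes, stained with PI solution (3.8 mM sodium citrate, 20 μg/mL PI in PBS) plus RNase A, 30 min at room temperature in the dark. DNA content read by flow cytometry; means ± SEM, three independent experiments.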

In test [4] the test system is Huh-7. In words: Induction of intracellular ROS production in human HuH7 cells at 20 uM pre-treated with 10 mM ROS scavenger NAC measured after 24 hrs post dose by carboxy-H2DCFDA staining based flow cytometry.
Test [5] relates to Huh-7. The test can be described thus: Induction of cell cycle arrest in human HuH7 cells assessed as increase in accumulation at G2/M phase at 5 to 20 uM after 24 hrs by propidium iodide staining based flow cytometry. Type of test: functional. The essentials:
as §2

In test [6] the test system is Huh-7. The test can be described thus: Induction of apoptosis in human HuH7 cells at 5 to 20 uM after 24 hrs by annexin V-FITC and propidium iodide double staining based flow cytometry. Type of test: functional, cell-based. The essentials: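 Huh7 exposed 24 h to 5, 10, 20 μM, then collected, PBS-washed and resuspended in binding buffer with annexin V-FITC (10 μg/mL) for 10 min in the dark. PI (20 μg/mL) added, samples read by flow cytometry immediately. Means ± SEM, three independent experiments.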

Test [7] deals with Huh-7. In words: Induction of intracellular ROS production in human HuH7 cells at 5 to 20 uM after 24 hrs by carboxy-H2DCFDA staining based flow cytometry. Format: functional, cell-based. The method, boiled down:
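Huh7 exposed 24 h to 5, 10, 20 μM, harvested, PBS-washed, then loaded in DMEM with 10 μM carboxy-H2DCFDA for 30 min at 37 °C. Washed again; fluorescence measured by flow cytometry as an index of intracellular ROS.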

The subject of test [8] is Huh-7. The test can be described thus: Induction of cell cycle arrest in human HuH7 cells assessed as reduction in accumulation at G0/G1 phase at 5 to 20 uM after 24 hrs by propidium iodide staining based flow cytometry. Format: functional. The method, boiled down:
as §2

For the compound `C[C@@H]1C[C@@]2(C[C@@H](C)[C@@]3(CC[C@]4(C)[C@]3(C)CC[C@@]35O[C@@]43[C@@H](OC(=O)Cc3ccccc3)C[C@H]3C(C)(C)C(=O)CC[C@@]35C)O2)OC1=O`, the IC50 (with HepG2; in test [1]; in [2]; with SMMC-7721) was above 50 µM throughout.

For `C[C@@H]1C[C@@]2(C[C@@H](C)[C@@]3(CC[C@@]4(C)C5=C(C(=O)C[C@@]43C)[C@@]3(C)CCC(=O)C(C)(C)[C@@H]3CC5)O2)OC1=O`, the IC50 was 31.2 µM with HepG2, 26.8 µM in test [1], above 50 µM in test [2] and above 50 µM in the test on SMMC-7721.

For the compound `C[C@@H]1C[C@@]2(C[C@@H](C)[C@@]3(CC[C@@]4(C)[C@H]5CC[C@H]6C(C)(C)C(=O)CC[C@]6(C)[C@@H]5CC[C@@]43C)O2)OC1=O`, the IC50 is above 50 µM in the test with HepG2, above 50 µM in test [1], 18.4 µM in [2] and 28.3 µM in the test with SMMC-7721.

For `C[C@@H]1C[C@]2(C[C@@H](C)[C@@]3(CC[C@@]4(C)C5=C(C(=O)C[C@@]43C)[C@@]3(C)CCC(=O)C(C)(C)[C@@H]3CC5)O2)OC1=O`, the IC50 with HepG2 is 31.2 µM; in test [1], 26.8 µM; in test [2], above 50 µM; in the test on SMMC-7721, above 50 µM.

With `C[C@@H]1C[C@@]2(C[C@@H](C)[C@@]3(CC[C@@]4(C)C(=O)[C@@]5(CC[C@@]43C)[C@@H](O)C[C@H]3C(C)(C)C(=O)CC[C@@]35C)O2)OC1=O`, the IC50 worked out at 15.4 µM with HepG2, 8.2 µM in test [1], 12.3 µM in [2] and 10.1 µM with SMMC-7721.

Take `CC(=O)O[C@@H]1CC[C@]23C[C@@]24CC[C@@]2(C)[C@@](C)(CC[C@]25O[C@@]2(C[C@@H](C)C(=O)O2)C[C@H]5C)[C@H]4CC[C@H]3C1(C)C`: the IC50 in the test on HepG2 was 9.8 µM; in test [1], above 50 µM; in test [2] it was 7.5 µM; with SMMC-7721, 10.7 µM. In addition, the outcome with Huh-7 [3], in the test with Huh-7 [5], in the test on Huh-7 [7] and with Huh-7 [8] was Active. The result in the test on Huh-7 [4] was inactive. The Activity result with Huh-7 [6] is “Dose-dependent effect”.

As to `C[C@@H]1C[C@]2(C[C@@H](C)[C@@]3(CC[C@@]4(C)C(=O)[C@@]5(CC[C@@]43C)[C@@H](O)C[C@H]3C(C)(C)C(=O)CC[C@@]35C)O2)OC1=O`, the IC50 in the test with HepG2 worked out at 15.4 µM; in test [1], 8.2 µM; in [2], 12.3 µM; with SMMC-7721 it was 10.1 µM.

In the case of `C[C@@H]1C[C@@]2(C[C@@H](C)[C@@]3(CC[C@@]4(C)C5=CC[C@H]6C(C)(C)[C@H](O)CC[C@]6(C)[C@@H]5CC[C@@]43C)O2)OC1=O`, the IC50 in the test on HepG2 was above 50 µM; in [1], 17.6 µM; in test [2], 16.4 µM; with SMMC-7721 it was 19.1 µM.

Consider `C[C@@H]1C[C@]2(C[C@@H](C)[C@@]3(CC[C@@]4(C)C5=CC[C@H]6C(C)(C)[C@H](O)CC[C@]6(C)[C@@H]5CC[C@@]43C)O2)OC1=O`, for which the IC50 was above 50 µM in the test with HepG2, 17.6 µM in test [1], 16.4 µM in [2] and 19.1 µM in the test on SMMC-7721.

On to `CO[C@@H]1CC[C@@]2(C)[C@@H](C[C@H](O)[C@@]23CC[C@]2(C)[C@@H]([C@H](C)C[C@@H]4C=C(C)C(=O)O4)CC[C@@]2(C)C3=O)C1(C)C`, for which the half-inhibitory concentration (IC50) in the test on HepG2 is 20.6 µM; in test [1], above 50 µM; in test [2], 35.1 µM; in the test with SMMC-7721, above 50 µM.

`CC(=O)O[C@@H]1CC[C@]23C[C@@]24CC[C@@]2(C)[C@@](C)(CC[C@]25O[C@]2(C[C@@H](C)C(=O)O2)C[C@H]5C)[C@H]4CC[C@H]3C1(C)C`: the IC50 in the test on HepG2 is 9.8 µM; in test [1], above 50 µM; in [2], 7.5 µM; in the test with SMMC-7721 it was 10.7 µM. Moreover, the result with Huh-7 [3], in the test with Huh-7 [5], with Huh-7 [7] and in the test on Huh-7 [8] was Active. Moreover, the outcome in the test with Huh-7 [4] was inactive. The Activity entry in the test on Huh-7 [6] is “Dose-dependent effect”.

For the compound `C[C@@H]1C[C@@]2(C[C@@H](C)[C@@]3(CC[C@@]4(C)C5=CC[C@H]6C(C)(C)C(=O)CC[C@]6(C)[C@@H]5CC[C@@]43C)O2)OC1=O`, the IC50 in the test on HepG2 is 14.1 µM; in test [1], 15.5 µM; in [2], 13.5 µM; in the test on SMMC-7721, 20.7 µM.

Consider `C[C@@H]1C[C@]2(C[C@@H](C)[C@@]3(CC[C@]4(C)[C@]3(C)CC[C@@]35O[C@@]43[C@@H](OC(=O)Cc3ccccc3)C[C@H]3C(C)(C)C(=O)CC[C@@]35C)O2)OC1=O`, for which the IC50 (in the test on HepG2; in test [1]; in test [2]; in the test on SMMC-7721) was above 50 µM each time.

For `C[C@H](CC(=O)C[C@@H](C)[C@]1(C)CC=C2C3=CC[C@H]4C(C)(C)[C@H](O)CC[C@]4(C)[C@@H]3CC[C@]21C)C(=O)O`, the IC50 with HepG2 was above 50 µM; in [1], 42.4 µM; in [2], above 50 µM; in the test with SMMC-7721 it was above 50 µM.

On to `C/C(=C/CC[C@@H](C)[C@H]1CC[C@@]2(C)C3=CC[C@H]4C(C)(C)C(=O)CC[C@]4(C)[C@@H]3CC[C@]12C)C(=O)O`, for which the IC50 is 24 µM in the test with HepG2, above 50 µM in test [1], above 50 µM in [2] and above 50 µM with SMMC-7721.

For `COC(=O)[C@H](C)CC(=O)C[C@@H](C)[C@]1(C)CC[C@@]2(C)C3=CC[C@H]4C(C)(C)[C@H](O)CC[C@]4(C)[C@@H]3CC=C21`, the IC50 (in the test on HepG2; in [1]; in test [2]; with SMMC-7721) was above 50 µM in each case.

Regarding `COc1cccc2c1C(=O)c1c(O)c3c(c(O)c1C2=O)C[C@@](O)(C(=O)CO)C[C@@H]3O[C@H]1C[C@H](N)[C@H](O)[C@H](C)O1` [DOXORUBICIN], the IC50 in [1] turned out to be 2.9 µM; in [2], 0.7 µM; in the test with SMMC-7721 it was 0.3 µM.

Regarding `C[C@@H]1C[C@@]2(C[C@@H](C)[C@@]3(CC[C@@]4(C)[C@H]5CC[C@H]6C(C)(C)[C@H](O)CC[C@@]67C[C@]57CC[C@@]43C)O2)OC1=O`, the IC50 with HepG2 was 21.1 µM; in test [1] it was above 50 µM; in test [2], 16 µM; in the test with SMMC-7721, 25.2 µM.

With `C[C@@H]1C[C@@H](C[C@@H](C)[C@@]2(O)CC[C@@]3(C)C4=C(CC[C@@]32C)[C@@]2(C)CCC(=O)C(C)(C)[C@@H]2CC4)OC1=O`, the IC50 in the test on HepG2 was above 50 µM; in test [1] it was 37 µM; in [2], 40.1 µM; with SMMC-7721, 34.6 µM.

For the compound `CC1=CC(O)(C[C@@H](C)C2=CC[C@@]3(C)C4=C(CC[C@]23C)[C@@]2(C)CCC(=O)C(C)(C)[C@@H]2CC4)OC1=O` (some centres not stated) [NEOABIESLACTONE E], the IC50 in the test with HepG2 was found to be 16.7 µM; in [1], 10.1 µM; in [2] it was 20.9 µM; with SMMC-7721 it was 13.4 µM.

Consider `C[C@@H]1C[C@]2(C[C@@H](C)[C@@]3(CC[C@@]4(C)[C@H]5CC[C@H]6C(C)(C)[C@H](O)CC[C@@]67C[C@]57CC[C@@]43C)O2)OC1=O`, for which the IC50 in the test with HepG2 is 21.1 µM; in test [1], above 50 µM; in [2], 16 µM; with SMMC-7721, 25.2 µM.

`C[C@@H]1C[C@]2(C[C@@H](C)[C@@]3(CC[C@@]4(C)[C@H]5CC[C@H]6C(C)(C)C(=O)CC[C@]6(C)[C@@H]5CC[C@@]43C)O2)OC1=O`: the IC50 in the test on HepG2 was above 50 µM; in test [1], above 50 µM; in test [2], 18.4 µM; in the test with SMMC-7721, 28.3 µM.

Turning to `C[C@@H]1C[C@]2(C[C@@H](C)[C@@]3(CC[C@@]4(C)C5=CC[C@H]6C(C)(C)C(=O)CC[C@]6(C)[C@@H]5CC[C@@]43C)O2)OC1=O`, the IC50 with HepG2 was 14.1 µM; in [1], 15.5 µM; in test [2] it was 13.5 µM; in the test with SMMC-7721, 20.7 µM.

Regarding `C/C(=C/CC[C@@H](C)[C@H]1CC[C@@]2(C)C3=CC[C@H]4C(C)(C)[C@@H](O)CC[C@]4(C)[C@@H]3CC[C@]12C)C(=O)O`, the IC50 (with HepG2; in [1]; in test [2]; in the test on SMMC-7721) was above 50 µM in each case.
